Laboratory results published in ChEMBL document CHEMBL3352171, “Synthesis and biological evaluation of andrographolide analogues as anti-cancer agents” (Eur J Med Chem, 2014).
Calls of active or inactive are those of the source. The rule behind the calls is not given here.

Columns and labels:
[1] = Induction of DNA adduct formation (unknown origin) using guanosine in presence of glacial acetic acid at 75 degC incubated for 12 hrs by TLC method
Outline: (§1)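 Model reaction of compound with guanosine in glacial acetic acid at 75 °C, heated up to 12 h; adduct sought by TLC and LCMS.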

[2] = Induction of DNA adduct formation (unknown origin) using guanosine in presence of glacial acetic acid at 75 degC incubated for 12 hrs by LC-MS method; outline: as §1
[3] = Drug hydrolysis in pH 7.4 PBS buffer assessed as first order rate constant for andrographolide formation by HPLC method; type: physicochemical
Outline: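 Compound in PBS pH 7.4 without enzyme; unreacted parent quantified by HPLC at time intervals. Decay fitted to first-order rate equation to give rate constant and half-life.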

[4] = system: HEK293; experiment: Induction of apoptosis in HEK293 cells assessed as apoptotic nuclei formation at 5 uM after 48 hrs by DAPI staining based fluorescence microscopy; type: functional, cell-based; settings: Homo sapiens
[5] = system: HEK293; experiment: Induction of cell death in HEK293 cells at 15 to 20 uM after 48 hrs by DAPI staining based fluorescence microscopy; type: functional; settings: Homo sapiens
[6] = system: HEK293; experiment: Induction of apoptosis in HEK293 cells at 5 to 20 uM after 48 hrs by DAPI staining based fluorescence microscopy; type: functional, cell-based; settings: Homo sapiens
[7] = system: HEK293; experiment: Cytotoxicity against HEK293 cells after 48 hrs by MTT assay; type: functional; settings: Homo sapiens, HEK293, 48 h; read-out: LC50 (the source's name)
Outline: (§2)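 Cells seeded at 10,000 per well and exposed to increasing compound concentrations for 48 h. After a PBS wash, MTT (2.5 mg/mL) was added for 6 h at 37 °C, then detergent (10% NP-40, 4 mM HCl), and absorbance was read at 570 nm. LC50 is the concentration causing 50% cell death. Values are means of three independent experiments.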

[8] = system: Vero; experiment: Cytotoxicity against african green monkey Vero cells after 48 hrs by MTT assay; type: cell-based; settings: chlorocebus sabaeus; outline: as §2
[9] = Cytotoxicity against human MCF10A cells after 48 hrs by MTT assay; type: cell-based; settings: mcf-10a; outline: as §2
[10] = system: HEK293; experiment: Induction of apoptosis in HEK293 cells at 5 uM after 48 hrs by propidium iodide staining based flow cytometry (reference value: 24.26 +/- 0.8%); type: functional, Homo sapiens
[11] = system: HEK293; experiment: Induction of apoptosis in HEK293 cells at 10 uM after 48 hrs by propidium iodide staining based flow cytometry (reference value: 24.26 +/- 0.8%); type: functional, Homo sapiens
[12] = system: HEK293; experiment: Induction of apoptosis in HEK293 cells at 15 uM after 48 hrs by propidium iodide staining based flow cytometry (reference value: 24.26 +/- 0.8%); type: functional, Homo sapiens
[13] = system: HEK293; experiment: Induction of apoptosis in HEK293 cells at 20 uM after 48 hrs by propidium iodide staining based flow cytometry (reference value: 24.26 +/- 0.8%); type: functional, Homo sapiens
[14] = system: HEK293; experiment: Induction of cell cycle arrest in HEK293 cells assessed as accumulation at G1 phase at 10 uM after 48 hrs by propidium iodide staining based flow cytometry (reference value: 53.21 +/- 0.8%); type: functional, Homo sapiens
[15] = system: HEK293; experiment: Induction of cell cycle arrest in HEK293 cells assessed as accumulation at G1 phase at 15 uM after 48 hrs by propidium iodide staining based flow cytometry (reference value: 53.21 +/- 0.8%); type: functional, Homo sapiens
[16] = system: HEK293; experiment: Induction of cell cycle arrest in HEK293 cells assessed as accumulation at G1 phase at 20 uM after 48 hrs by propidium iodide staining based flow cytometry (reference value: 53.21 +/- 0.8%); type: functional, Homo sapiens
[17] = system: HEK293; experiment: Induction of cell cycle arrest in HEK293 cells assessed as accumulation at S phase at 5 uM after 48 hrs by propidium iodide staining based flow cytometry (reference value: 19.9 +/- 0.5%); type: functional, Homo sapiens
[18] = system: HEK293; experiment: Induction of cell cycle arrest in HEK293 cells assessed as accumulation at S phase at 10 uM after 48 hrs by propidium iodide staining based flow cytometry (reference value: 19.9 +/- 0.5%); type: functional, Homo sapiens
[19] = system: HEK293; experiment: Induction of cell cycle arrest in HEK293 cells assessed as accumulation at S phase at 15 uM after 48 hrs by propidium iodide staining based flow cytometry (reference value: 19.9 +/- 0.5%); type: functional, Homo sapiens
[20] = system: HEK293; experiment: Induction of cell cycle arrest in HEK293 cells assessed as accumulation at G2/M phase at 5 uM after 48 hrs by propidium iodide staining based flow cytometry (reference value: 2.63 +/- 0.7%); type: functional, Homo sapiens
[21] = system: HEK293; experiment: Induction of cell cycle arrest in HEK293 cells assessed as accumulation at G2/M phase at 20 uM after 48 hrs by propidium iodide staining based flow cytometry (reference value: 2.63 +/- 0.7%); type: functional, Homo sapiens
[22] = target: T1, Nuclear factor NF-kappa-B complex (Homo sapiens) (UniProt Q00653+P19838+Q04206); experiment: Inhibition of NFkappaB (unknown origin) expressed in HEK293 cells assessed as reduction in transcriptional activity after 48 hrs by luciferase reporter gene assay; type: cell-based
T1 sequence (P19838 whole entry, looked up): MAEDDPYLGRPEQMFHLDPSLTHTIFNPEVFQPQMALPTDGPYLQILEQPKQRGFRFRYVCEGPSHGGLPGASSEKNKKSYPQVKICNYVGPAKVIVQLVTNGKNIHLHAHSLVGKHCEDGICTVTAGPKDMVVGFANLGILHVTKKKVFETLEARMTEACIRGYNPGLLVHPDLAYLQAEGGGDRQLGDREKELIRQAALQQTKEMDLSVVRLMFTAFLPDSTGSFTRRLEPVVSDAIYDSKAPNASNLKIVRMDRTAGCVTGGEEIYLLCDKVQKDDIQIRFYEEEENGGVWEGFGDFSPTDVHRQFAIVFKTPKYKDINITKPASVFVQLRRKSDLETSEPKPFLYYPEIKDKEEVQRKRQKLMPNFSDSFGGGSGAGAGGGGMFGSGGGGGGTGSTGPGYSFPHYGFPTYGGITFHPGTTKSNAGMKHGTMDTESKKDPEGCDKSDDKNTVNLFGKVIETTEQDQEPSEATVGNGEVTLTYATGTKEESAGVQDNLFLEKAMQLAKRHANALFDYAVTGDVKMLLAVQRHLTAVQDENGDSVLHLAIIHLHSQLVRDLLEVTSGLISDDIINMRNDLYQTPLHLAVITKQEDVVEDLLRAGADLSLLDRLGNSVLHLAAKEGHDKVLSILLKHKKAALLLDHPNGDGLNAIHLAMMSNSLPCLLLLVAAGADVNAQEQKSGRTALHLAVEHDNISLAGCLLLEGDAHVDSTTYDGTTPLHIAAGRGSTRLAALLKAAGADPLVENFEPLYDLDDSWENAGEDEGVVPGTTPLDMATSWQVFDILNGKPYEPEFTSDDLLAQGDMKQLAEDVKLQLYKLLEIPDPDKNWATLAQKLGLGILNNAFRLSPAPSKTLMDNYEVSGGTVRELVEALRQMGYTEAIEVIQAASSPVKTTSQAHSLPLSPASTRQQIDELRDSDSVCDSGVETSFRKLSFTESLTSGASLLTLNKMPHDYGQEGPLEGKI
T1 sequence (Q00653 whole entry, looked up): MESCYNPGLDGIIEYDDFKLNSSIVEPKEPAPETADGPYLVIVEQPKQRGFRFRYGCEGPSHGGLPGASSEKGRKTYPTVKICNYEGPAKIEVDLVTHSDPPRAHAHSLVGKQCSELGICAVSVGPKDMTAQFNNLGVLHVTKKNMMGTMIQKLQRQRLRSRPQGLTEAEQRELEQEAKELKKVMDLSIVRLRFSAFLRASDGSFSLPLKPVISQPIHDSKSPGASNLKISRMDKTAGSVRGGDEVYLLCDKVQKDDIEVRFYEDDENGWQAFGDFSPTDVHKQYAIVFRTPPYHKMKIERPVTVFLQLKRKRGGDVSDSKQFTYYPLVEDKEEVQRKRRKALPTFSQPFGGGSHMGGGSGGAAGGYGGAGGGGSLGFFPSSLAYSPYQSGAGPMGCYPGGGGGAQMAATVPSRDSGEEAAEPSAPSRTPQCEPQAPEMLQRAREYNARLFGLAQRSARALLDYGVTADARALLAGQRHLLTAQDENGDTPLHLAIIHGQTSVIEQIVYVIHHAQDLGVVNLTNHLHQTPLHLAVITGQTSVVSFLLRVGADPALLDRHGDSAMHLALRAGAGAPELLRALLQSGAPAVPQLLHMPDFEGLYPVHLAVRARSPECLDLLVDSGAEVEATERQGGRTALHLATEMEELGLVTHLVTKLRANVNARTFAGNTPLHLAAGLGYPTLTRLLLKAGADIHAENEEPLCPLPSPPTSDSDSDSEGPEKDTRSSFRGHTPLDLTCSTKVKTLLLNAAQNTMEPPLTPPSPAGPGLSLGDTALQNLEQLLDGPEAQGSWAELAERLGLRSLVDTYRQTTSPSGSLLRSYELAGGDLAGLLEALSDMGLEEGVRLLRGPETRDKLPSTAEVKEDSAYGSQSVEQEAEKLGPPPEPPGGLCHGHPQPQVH
T1 sequence (Q04206 whole entry, looked up): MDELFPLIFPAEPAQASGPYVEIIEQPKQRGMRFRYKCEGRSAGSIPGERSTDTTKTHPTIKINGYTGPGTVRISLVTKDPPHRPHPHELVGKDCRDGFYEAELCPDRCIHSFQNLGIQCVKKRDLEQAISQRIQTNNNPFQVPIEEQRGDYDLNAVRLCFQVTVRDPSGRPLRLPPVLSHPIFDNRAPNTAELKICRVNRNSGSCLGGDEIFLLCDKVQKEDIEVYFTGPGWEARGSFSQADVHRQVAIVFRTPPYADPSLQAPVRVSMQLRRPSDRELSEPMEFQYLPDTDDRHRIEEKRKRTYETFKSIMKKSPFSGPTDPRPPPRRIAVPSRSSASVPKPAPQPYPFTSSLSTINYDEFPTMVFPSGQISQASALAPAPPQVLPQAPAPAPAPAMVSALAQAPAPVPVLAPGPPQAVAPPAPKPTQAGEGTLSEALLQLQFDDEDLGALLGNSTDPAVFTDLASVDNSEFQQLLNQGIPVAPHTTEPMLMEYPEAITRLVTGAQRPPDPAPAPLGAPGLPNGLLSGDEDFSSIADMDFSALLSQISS
Outline: (§3)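 HEK-293 at 70% confluence transfected by calcium phosphate with NF-kB luciferase ([…]) and b-Gal ([…]) plasmids, 6–8 h, then fresh serum medium 12 h; treated 48 h, lysed, luciferase read and normalized to b-galactosidase. Three independent experiments.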

[23] = target: T1, Nuclear factor NF-kappa-B complex (Homo sapiens); experiment: Inhibition of NFkappaB (unknown origin) expressed in HEK293 cells assessed as reduction in transcriptional activity at 5 uM after 48 hrs by luciferase reporter gene assay; type: cell-based; outline: as §3
[24] = system: HEK293; experiment: Increase in Bax expression in HEK293 cells at LC50 level after 48 hrs by Western blot method; type: functional, cell-based; settings: Homo sapiens
[25] = system: HEK293; experiment: Increase in p53 expression in HEK293 cells at LC50 level after 48 hrs by Western blot method; type: functional, cell-based; settings: Homo sapiens
[26] = system: HEK293; experiment: Increase in Bax expression in p53 deficient HEK293 cells at LC50 level after 48 hrs by Western blot method; type: functional, cell-based; settings: Homo sapiens
[27] = system: HEK293; experiment: Reduction in Bcl-xL expression in p53 deficient HEK293 cells at LC50 level after 48 hrs by Western blot method; type: functional, cell-based; settings: Homo sapiens
[28] = system: HEK293; experiment: Increase in p53 expression in p53 deficient HEK293 cells at LC50 level after 48 hrs by Western blot method; type: functional, cell-based; settings: Homo sapiens
[29] = system: HEK293; experiment: Reduction in NFkappaB expression in p53 deficient HEK293 cells at LC50 level after 48 hrs by Western blot method; type: functional, cell-based; settings: Homo sapiens
[30] = system: Calf thymus DNA; experiment: Binding affinity to calf thymus DNA assessed as reduction of DNA absorption band at 260 nanometer at 3.33 to 20 uM after 2 hrs by UV-visible absorption spectroscopy; type: nucleic-acid assay; settings: Bos taurus
Outline: (§4)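 CT-DNA at fixed […] in 50 mM Tris-HCl/NaCl pH 7.5, incubated with compound for 2 h at 37 °C, scanned 200–400 nm after dilution. Spectra normalized at 230 nm. Fraction bound q from absorbance near 260 nm; Boltzmann fit, Kb as reciprocal of half-saturation concentration.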

[31] = system: Calf thymus DNA; experiment: Binding affinity to calf thymus DNA at 3.33 to 20 uM after 2 hrs by UV-visible absorption spectroscopy; type: nucleic-acid assay; settings: Bos taurus; outline: as §4
[32] = Binding affinity to GC-28 DNA (unknown origin) minor groove by DAPI staining based spectrophotometry
Outline: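 DAPI–DNA complex fluorescence read at 460 nm emission band; test compound added to the preformed complex and loss of fluorescence followed.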

Q: Which Activity [1] does the source give for C=C1CC[C@@H]2[C@](C)(CO)[C@H](O)CC[C@@]2(C)[C@@H]1C/C=C1/C(=O)OC[C@H]1OC(=O)CI here?
A: Its Activity is “inactive”.

Q: What about the Activity [2] of the same compound?
A: The Activity was “inactive”.

Q: What about the K [3] of the same compound?
A: The K was 0.02 min⁻¹.

Q: What about the Activity [4] of the same compound?
A: Its Activity is “Active”.

Q: And the Activity [5]?
A: The Activity was “Active”.

Q: What about the Activity [6] of the same compound?
A: Its Activity is “Dose-dependent effect”.

Q: What about the CC50 [7] of the same compound?
A: Its CC50 is 8 µM.

Q: What about the LC50 [8] of the same compound?
A: Its LC50 is 45 µM.

Q: What about the LC50 [9] of the same compound?
A: Its LC50 is over 40 µM.

Q: And the Activity [10]?
A: The Activity was 43.09%.

Q: And the Activity [11]?
A: The Activity was 74.03%.

Q: What about the Activity [12] of the same compound?
A: Its Activity is 78.5%.

Q: And the Activity [13]?
A: The Activity was 89.69%.

Q: What about the Activity [14] of the same compound?
A: Its Activity is 15.6%.

Q: What about the Activity [15] of the same compound?
A: Its Activity is 14.8%.

Q: And the Activity [16]?
A: Its Activity is 7.96%.

Q: And the Activity [17]?
A: The Activity was 9.21%.

Q: What about the Activity [18] of the same compound?
A: Its Activity is 7.57%.

Q: What about the Activity [19] of the same compound?
A: Its Activity is 5.67%.

Q: And the Activity [20]?
A: Its Activity is 2.14%.

Q: And the Activity [21]?
A: The Activity was 0.69%.

Q: And the inhibition [22]?
A: The inhibition was “Dose-dependent effect”.

Q: What about the fold change (FC) [23] of the same compound?
A: Its fold change (FC) is 5.

Q: And the Activity [24]?
A: Its Activity is “Active”.

Q: What about the Activity [25] of the same compound?
A: Its Activity is “Active”.

Q: And the Activity [26]?
A: The Activity was “inactive”.

Q: And the Activity [27]?
A: The Activity was “inactive”.

Q: What about the Activity [28] of the same compound?
A: Its Activity is “inactive”.

Q: And the Activity [29]?
A: Its Activity is “inactive”.

Q: And the Activity [30]?
A: Its Activity is “Active”.

Q: What about the Kb [31] of the same compound?
A: The Kb was 2.5 ×10⁵ /M.

Q: And the Activity [32]?
A: Its Activity is “Active”.
